The source of these data is PMC7578760 (iScience, 2020).

This assay has as its system CIC. Description: Nuclear/cytoplasmic distribution of CIC. Format: cell-based, human. The conditions noted are these: 293T and MCF7; FGF 10 ng/mL or EGF 75 ng/mL, time course. The procedure, abridged: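 293T and MCF7 cells grown in high-glucose DMEM with 10% FBS and penicillin-streptomycin. Endogenous CIC: cells exposed to 10 ng/mL FGF or 75 ng/mL EGF for indicated times. Exogenous CIC: cells transfected with HA-CIC plasmid for 48 h, then FGF 10 ng/mL for 0, 1, 2 h. Cells separated into nuclear and cytoplasmic fractions; CIC in each fraction detected by western blot.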

B1: EGF: mitogen, 75 ng/mL (protein, UniProt P01133 23-1207, looked up)
Pro-epidermal growth factor: PQHWSCPEGTLAGNGNSTCVGPAPFLIFSHGNSIFRIDTEGTNYEQLVVDAGVSVIMDFHYNEKRIYWVDLERQLLQRVFLNGSRQERVCNIEKNVSGMAINWINEEVIWSNQQEGIITVTDMKGNNSHILLSALKYPANVAVDPVERFIFWSSEVAGSLYRADLDGVGVKALLETSEKITAVSLDVLDKRLFWIQYNREGSNSLICSCDYDGGSVHISKHPTQHNLFAMSLFGDRIFYSTWKMKTIWIANKHTGKDMVRINLHSSFVPLGELKVVHPLAQPKAEDDTWEPEQKLCKLRKGNCSSTVCGQDLQSHLCMCAEGYALSRDRKYCEDVNECAFWNHGCTLGCKNTPGSYYCTCPVGFVLLPDGKRCHQLVSCPRNVSECSHDCVLTSEGPLCFCPEGSVLERDGKTCSGCSSPDNGGCSQLCVPLSPVSWECDCFPGYDLQLDEKSCAASGPQPFLLFANSQDIRHMHFDGTDYGTLLSQQMGMVYALDHDPVENKIYFAHTALKWIERANMDGSQRERLIEEGVDVPEGLAVDWIGRRFYWTDRGKSLIGRSDLNGKRSKIITKENISQPRGIAVHPMAKRLFWTDTGINPRIESSSLQGLGRLVIASSDLIWPSGITIDFLTDKLYWCDAKQSVIEMANLDGSKRRRLTQNDVGHPFAVAVFEDYVWFSDWAMPSVMRVNKRTGKDRVRLQGSMLKPSSLVVVHPLAKPGADPCLYQNGGCEHICKKRLGTAWCSCREGFMKASDGKTCLALDGHQLLAGGEVDLKNQVTPLDILSKTRVSEDNITESQHMLVAEIMVSDQDDCAPVGCSMYARCISEGEDATCQCLKGFAGDGKLCSDIDECEMGVPVCPPASSKCINTEGGYVCRCSEGYQGDGIHCLDIDECQLGEHSCGENASCTNTEGGYTCMCAGRLSEPGLICPDSTPPPHLREDDHHYSVRNSDSECPLSHDGYCLHDGVCMYIEALDKYACNCVVGYIGERCQYRDLKWWELRHAGHGQQQKVIVVAVCVVVLVMLLLLSLWGAHYYRTQKLLSKNPKNPYEESSRDVRSRRPADTEDGMSSCPQPWFVVIKEHQDLKNGGQPVAGEDGQAADGSMQPTSWRQEPQLCGMGTEQGCWIPVSSDKGSCPQVMERSFHMPSYGTQTLEGGVEKPHSLLSANPLWQQRALDPPHQMELTQ
modifications: Pro-epidermal growth factor
With B1, the “cytosolic fraction of CIC” value was “time-dependent increase in the cytosolic fraction of CIC” and the “nuclear fraction of CIC” value is given as “concomitant drop of the nuclear fraction”.
